Measurements as given in ChEMBL document CHEMBL3822452, “Polyphenolic compounds with anti-tumour potential from Corchorus olitorius (L.) Tiliaceae, a Nigerian leaf vegetable” (2016).
Calls of active or inactive are those of the source. No cut-off for these calls is given here.

Key:
HeLa [1] = experiment: Cytotoxicity against human HeLa cells assessed as cell rounding after 48 hrs by inverted microscopic analysis; assay type: functional, cell-based
Procedure, shortened: (§1)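 HeLa cultures were treated 48 h with increasing compound concentrations in growth medium, with controls given growth medium only. Bright-field images were then taken on an inverted microscope at x10 and examined for cell loss and rounding of remaining cells.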

HeLa [2] = experiment: Cytotoxicity against human HeLa cells assessed as cell viability at 800 uM after 48 hrs by alamar blue assay relative to control; assay type: functional; details: read-out: Activity
Procedure, shortened: (§2)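 HeLa cells in MEM with 10% FBS, 1% NEAA, 2 mM glutamine and 1% antibiotic-antimycotic were seeded at 1 x 10^5 cells/ml and grown 24 h at 37°C, 5% CO2. They were exposed 48 h to compound serially diluted in growth medium, in duplicate wells. Alamar Blue was added for 3 h, then 30 min at room temperature, and fluorescence read at ex 544/em 590 nm. Values are % of DMSO-only control, means ± SEM, with ANOVA and Dunnett's test.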

HeLa [3] = experiment: Cytotoxicity against human HeLa cells assessed as cell viability at 1600 uM after 48 hrs by alamar blue assay relative to control; assay type: functional; details: read-out: Activity; procedure, shortened: as §2
PC-3 = experiment: Cytotoxicity against human PC3 cells assessed as reduction in cell viability after 48 hrs by alamar blue assay; assay type: functional, cell-based
NCI-H460 = experiment: Cytotoxicity against human H460 cells assessed as reduction in cell viability after 48 hrs by alamar blue assay; assay type: functional, cell-based
HeLa [4] = experiment: Cytotoxicity against human HeLa cells assessed as loss of cells after 48 hrs by inverted microscopic analysis; assay type: functional, cell-based; procedure, shortened: as §1

Structure (SMILES): COc1cc(/C=C/C(=O)OC(=O)/C=C/c2ccc(O)c(OC)c2)ccc1O
- Activity (HeLa [1]): Dose-dependent effect
- viability at 800 µM (HeLa [2]): 22.3%
- viability at 1600 µM (HeLa [3]): 5.3%
- Activity (PC-3): inactive
- Activity (NCI-H460): inactive
- Activity (HeLa [4]): Dose-dependent effect

Structure (SMILES): COC(=O)[C@@]1(OC(=O)/C=C/c2ccc(O)c(O)c2)C[C@@H](O)[C@@H](OC(=O)/C=C/c2ccc(O)c(O)c2)[C@H](OC(=O)/C=C/c2ccc(O)c(O)c2)C1
- Activity (HeLa [1]): Dose-dependent effect
- viability at 800 µM (HeLa [2]): 71%
- viability at 1600 µM (HeLa [3]): 19.6%
- Activity (PC-3): inactive
- Activity (NCI-H460): inactive
- Activity (HeLa [4]): Dose-dependent effect
